Reference: ChEMBL document CHEMBL1122632, “Synthesis and antitumor activity of cis-dichloroplatinum (II)-N-aminated nucleoside complexes” (J Med Chem, 1984)
Values joined by “and” are separate entries in the source; they are usually repeats but may differ in a detail not shown here. Identical values can stand only once.

Columns and labels:
L1210 [1] = experiment: In vitro inhibition of L1210 (murine leukemia) cell growth.; type: functional, cell-based, Mus musculus
In short: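 L1210 cells (10^5 in 1 mL) were grown in RPMI 1640 with 10% FCS and kanamycin, at 37 °C in CO2, for 48 h. Compounds were heated at 110 °C for 8 h, dissolved in medium and tested at ≥6 concentrations. Viability was scored by 0.17% Trypan blue exclusion against drug-free controls. IC50 was the concentration halving living cell number, taken from the log-probit dose-response curve.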

L1210 [2] = experiment: Ratio of median survival time of the mice bearing L1210 cells in treated(T) vs. control(C) at a dose of 10 mg/kg x 2 days; type: functional, organism-based; parameters: dose 10 mg/kg; conditions: Mus musculus
In short: (§1)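 (BALB/c × DBA/2)F1 mice (20 g) were implanted ip with 10^4 L1210 cells. Compounds in saline (0.2 mL) were given ip on days 1 and 5; doses above 100 mg/kg were homogenized with Nikkol (7× by weight). Activity was scored as median survival time of treated mice and expressed as T/C, the ratio of treated to control median survival time.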

L1210 [3] = experiment: Ratio of median survival time of the mice bearing L1210 cells in treated(T) vs. control(C) at a dose of 100 mg/kg x 2 days; type: functional, organism-based; parameters: dose 100 mg/kg; conditions: Mus musculus; in short: as §1
L1210 [4] = experiment: Ratio of median survival time of the mice bearing L1210 cells in treated(T) vs. control(C) at a dose of 200 mg/kg x 2 days; type: functional, organism-based; parameters: dose 200 mg/kg; conditions: Mus musculus; in short: as §1
L1210 [5] = experiment: Ratio of median survival time of the mice bearing L1210 cells in treated(T) vs. control(C) at a dose of 25 mg/kg x 2 days; type: functional, organism-based; parameters: dose 25 mg/kg; conditions: Mus musculus; in short: as §1
L1210 [6] = experiment: Ratio of median survival time of the mice bearing L1210 cells in treated(T) vs. control(C) at a dose of 300 mg/kg x 2 days; type: functional, organism-based; parameters: dose 300 mg/kg; conditions: Mus musculus; in short: as §1
L1210 [7] = experiment: Ratio of median survival time of the mice bearing L1210 cells in treated(T) vs. control(C) at a dose of 50 mg/kg x 2 days; type: functional, organism-based; parameters: dose 50 mg/kg; conditions: Mus musculus; in short: as §1
L1210 [8] = experiment: Median survival time (MST) of mice bearing L1210 cells was determined at a dose of 50 mg/kg x 2 days administered ip.; type: functional, organism-based; parameters: dose 50 mg/kg; conditions: Mus musculus; in short: as §1
L1210 [9] = experiment: Median survival time (MST) of mice bearing L1210 cells was determined at a dose of 25 mg/kg x 2 days administered ip.; type: functional, organism-based; parameters: dose 25 mg/kg; conditions: Mus musculus; in short: as §1
L1210 [10] = experiment: Median survival time (MST) of mice bearing L1210 cells was determined at a dose of 100 mg/kg x 2 days administered ip.; type: functional, organism-based; parameters: dose 100 mg/kg; conditions: Mus musculus; in short: as §1
L1210 [11] = experiment: Median survival time (MST) of mice bearing L1210 cells was determined at a dose of 200 mg/kg x 2 days administered ip.; type: functional, organism-based; parameters: dose 200 mg/kg; conditions: Mus musculus; in short: as §1
L1210 [12] = experiment: Median survival time (MST) of mice bearing L1210 cells was determined at a dose of 300 mg/kg x 2 days administered ip.; type: functional, organism-based; parameters: dose 300 mg/kg; conditions: Mus musculus; in short: as §1
L1210 [13] = experiment: Median survival time (MST) of mice bearing L1210 cells was determined at a dose of 10 mg/kg x 2 days administered ip.; type: functional, organism-based; parameters: dose 10 mg/kg; conditions: Mus musculus; in short: as §1
Mus musculus [14] = experiment: Blood urea nitrogen values in ICR mice after intraperitoneal administration at an equivalent molar dose of the LD50 of […](13 mg/kg) on day 3; type: functional, organism-based
In short: (§2)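 ICR mice (25-30 weeks, 39 ± 4 g), 5-6 per group, given one ip dose of 0.043 mmol/kg, equimolar to 13 mg/kg cis-DDP. On days 3, 6 and 9, blood was drawn from the heart under ether anesthesia and stored frozen. BUN was measured later by a modified urease indophenol method. Results are mean ± SD, mg/100 mL blood, compared with untreated controls.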

Mus musculus [15] = experiment: Blood urea nitrogen values in ICR mice after intraperitoneal administration at an equivalent molar dose of the LD50 of […](13 mg/kg) on day 6; type: functional, organism-based; in short: as §2
Mus musculus [16] = experiment: Blood urea nitrogen values in ICR mice after intraperitoneal administration at an equivalent molar dose of the LD50 of […](13 mg/kg) on day 9; type: functional, organism-based; in short: as §2
Mus musculus [17] = experiment: Effect on body weight in ICR mice was determined after intraperitoneal administration on day 3; type: functional, organism-based
In short: (§3)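 ICR mice (25-30 weeks, 39 ± 4 g), 5-6 per group, given one ip dose of 0.043 mmol/kg, equimolar to 13 mg/kg cis-DDP. Body and kidney weights were taken on days 3, 6 and 9 and compared with untreated controls. Weights are paired, mean ± SD.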

Mus musculus [18] = experiment: Effect on body weight in ICR mice was determined after intraperitoneal administration on day 6; type: functional, organism-based; in short: as §3
Mus musculus [19] = experiment: Effect on body weight in ICR mice was determined after intraperitoneal administration on day 9; type: functional, organism-based; in short: as §3
Mus musculus [20] = experiment: Effect on kidney weight in ICR mice was determined after intraperitoneal administration on day 3; type: functional, organism-based; in short: as §3
Mus musculus [21] = experiment: Effect on kidney weight in ICR mice was determined after intraperitoneal administration on day 6; type: functional, organism-based; in short: as §3
Mus musculus [22] = experiment: Effect on kidney weight in ICR mice was determined after intraperitoneal administration on day 9; type: functional, organism-based; in short: as §3
L1210 [23] = experiment: Ratio of median survival time of the mice bearing L1210 cells in treated(T) vs. control(C) at a dose of 600 mg/kg x 2 days; type: functional, organism-based; parameters: dose 600 mg/kg; conditions: Mus musculus; in short: as §1
L1210 [24] = experiment: Ratio of median survival time of the mice bearing L1210 cells in treated(T) vs. control(C) at a dose of 900 mg/kg x 2 days; type: functional, organism-based; parameters: dose 900 mg/kg; conditions: Mus musculus; in short: as §1
L1210 [25] = experiment: Median survival time (MST) of mice bearing L1210 cells was determined at a dose of 600 mg/kg x 2 days administered ip.; type: functional, organism-based; parameters: dose 600 mg/kg; conditions: Mus musculus; in short: as §1
L1210 [26] = experiment: Median survival time (MST) of mice bearing L1210 cells was determined at a dose of 900 mg/kg x 2 days administered ip.; type: functional, organism-based; parameters: dose 900 mg/kg; conditions: Mus musculus; in short: as §1
L1210 [27] = experiment: Ratio of median survival time of the mice bearing L1210 cells in treated(T) vs. control(C) at a dose of 800 mg/kg x 2 days; type: functional, organism-based; parameters: dose 800 mg/kg; conditions: Mus musculus; in short: as §1
L1210 [28] = experiment: Median survival time (MST) of mice bearing L1210 cells was determined at a dose of 800 mg/kg x 2 days administered ip.; type: functional, organism-based; parameters: dose 800 mg/kg; conditions: Mus musculus; in short: as §1
Mus musculus [29] = experiment: Blood urea nitrogen values in ICR mice after intraperitoneal administration at an equivalent molar dose of the LD50 of […](13 mg/kg) on day 9; All death; type: functional, organism-based; in short: as §2
Mus musculus [30] = experiment: Effect on body weight in ICR mice was determined after intraperitoneal administration on day 9; All death; type: functional, organism-based; in short: as §3

3-aminocytidine-dichloroplatinum (II) [listing 1 of 2 here]
IC50 (L1210 [1]; l1210): 64 µg/mL
IC50 (L1210 [1]; l1210, read-out: IC50): 122 µM

3-aminocytidine-dichloroplatinum (II) [listing 2 of 2 here]
T/C (L1210 [2]): 119%
T/C (L1210 [3]): 131%
T/C (L1210 [4]): 138%
T/C (L1210 [5]): 125%
T/C (L1210 [6]): 138%
T/C (L1210 [7]): 125%
MST (L1210 [8]): 10 days
MST (L1210 [9]): 10 days
MST (L1210 [10]): 10.5 days
MST (L1210 [11]): 11 days
MST (L1210 [12]): 11 days
MST (L1210 [13]): 9.5 days
Blood urea nitrogen (Mus musculus [14]): 22 mg 100ml-1
Blood urea nitrogen (Mus musculus [15]): 26.3 mg 100ml-1
Blood urea nitrogen (Mus musculus [16]): 28.7 mg 100ml-1
Body weight (Mus musculus [17]): 35.6
Body weight (Mus musculus [18]): 39.9
Body weight (Mus musculus [19]): 36.5
Kidney weight (Mus musculus [20]): 545
Kidney weight (Mus musculus [21]): 637
Kidney weight (Mus musculus [22]): 571

3-aminotubercidin-dichloroplatinum (II) [listing 1 of 2 here]
IC50 (L1210 [1]; l1210): 4.9 µg/mL
IC50 (L1210 [1]; l1210, read-out: IC50): 8.96 µM

3-aminotubercidin-dichloroplatinum (II) [listing 2 of 2 here]
T/C (L1210 [2]): 112%
T/C (L1210 [3]): 144%
T/C (L1210 [4]): 144%
T/C (L1210 [5]): 125%
T/C (L1210 [6]): 150%
T/C (L1210 [7]): 131%
T/C (L1210 [23]): 156%
T/C (L1210 [24]): 156%
MST (L1210 [8]): 10.5 days
MST (L1210 [25]): 12.5 days
MST (L1210 [26]): 12.5 days
MST (L1210 [9]): 10 days
MST (L1210 [10]): 11.5 days
MST (L1210 [11]): 11.5 days
MST (L1210 [12]): 12 days
MST (L1210 [13]): 9 days
Blood urea nitrogen (Mus musculus [14]): 24 mg 100ml-1
Blood urea nitrogen (Mus musculus [15]): 22.8 mg 100ml-1
Blood urea nitrogen (Mus musculus [16]): 26.3 mg 100ml-1
Body weight (Mus musculus [17]): 38.4
Body weight (Mus musculus [18]): 39.4
Body weight (Mus musculus [19]): 40
Kidney weight (Mus musculus [20]): 587
Kidney weight (Mus musculus [21]): 686
Kidney weight (Mus musculus [22]): 750

5-amino-1-beta-D-ribofuranosylimidazole-4-carboxamide-dichloroplatinum (II)
T/C (L1210 [3]): 111%
T/C (L1210 [4]): 122%
T/C (L1210 [5]): 100%
T/C (L1210 [7]): 100%
T/C (L1210 [27]): 125%
MST (L1210 [8]): 9 days
MST (L1210 [28]): 10 days
MST (L1210 [9]): 9 days
MST (L1210 [10]): 10 days
MST (L1210 [11]): 11 days

Nc1ncnc2c1ccn2[C@@H]1O[C@H](CO)[C@@H](O)[C@H]1O [TUBERCIDIN]
IC50 (L1210 [1]; Mus musculus, L1210, read-out: IC50): 0.018 µg/mL and 67.7 nM

CISPLATIN [listing 1 of 2 here]
IC50 (L1210 [1]; l1210): 0.19 µg/mL
IC50 (L1210 [1]; l1210, read-out: IC50): 0.633 µM

CISPLATIN [listing 2 of 2 here]
Blood urea nitrogen (Mus musculus [14]): 37 mg 100ml-1
Blood urea nitrogen (Mus musculus [15]): 45.3 mg 100ml-1
Blood urea nitrogen (Mus musculus [29]): All death
Body weight (Mus musculus [30]): All death
Body weight (Mus musculus [17]): 34
Body weight (Mus musculus [18]): 31
Kidney weight (Mus musculus [20]): 599
Kidney weight (Mus musculus [21]): 555
